Published values from different studies.
Compare with care: the assays were run in different laboratories.
Target: Protein-tyrosine kinase 6 (PTK6, Homo sapiens, UniProt Q13882)

`C#Cc1n[nH]c2c(-c3cn([C@@H](C)c4ccccc4)c(=O)[nH]c3=O)cc(F)cc12` has an inhibition of 9.4% (enzyme activity, inhibitor; 0.1 µM).
`O=c1[nH]c2ccccc2n1C1CCN(Cc2ccc(-c3[nH]c4cc5ncnc5cc4nc3-c3ccccc3)cc2)CC1` gave a remaining signal of 91.1% (cell-free assay; 0.5 µM).
With `COc1ncccc1-c1cnn2ccc(N3CCN(C(=O)OC(C)C)CC3)nc12` the remaining binding was 61% (binding, competition with immobilised ligand; 1 µM).
`COc1cc(Nc2ncc(F)c(Nc3ccc4c(n3)NC(=O)C(C)(C)O4)n2)cc(OC)c1OC` has an inhibition of 82% (binding; 10 µM).
For `Cc1nn(C)cc1-c1nc2c(N3CCN(Cc4ccc(Cl)cc4)CC3)c(Cl)cnc2[nH]1`, the remaining binding was 96% (binding, competition with immobilised ligand; 1 µM).
The inhibition of `C#Cc1n[nH]c2c(-c3cn([C@@H](C)c4ccccn4)c(=O)[nH]c3=O)cc(F)cc12` is reported as 5.5% (enzyme activity, inhibitor; 0.1 µM).
For `Cn1cc(-c2cccc(N3CCc4c(sc5c4CC(C)(C)C5)C3=O)c2CO)cc(Nc2ccncn2)c1=O`, the inhibition was 1% (enzyme activity, inhibitor; 1 µM).
`CC(C)(C)c1cc(C=C(C#N)C#N)cc(Br)c1O` gave a remaining activity of 91.4% (enzyme activity, inhibitor; 0.5 µM).
`Cn1cncc1[C@@](O)(COc1ccc(C#N)cc1-c1ccc(OC(F)(F)F)cc1)c1ccc(C#N)cc1` gave a remaining binding of 100% (cell-free assay, competition with immobilised ligand; 1 µM).
For `Cn1cc(-c2cc(F)cc(N3CCn4c(cc5c4CCCC5)C3=O)c2CO)cc(Nc2ccc(N3CCN(C4COC4)CC3)cn2)c1=O`, the inhibition was 10% (enzyme activity, inhibitor; 0.1 µM).
